# Bioassay records as filed in PubChem.
# Sampled rows, rich in hits. Any-hit rate of the full collection: about 1.8%.
# LEDGF integ inh: blockers of LEDGF/p75-dependent integrase strand transfer – biochemical, TR-FRET, high throughput, primary screen. HIV-1 integrase (with human LEDGF/p75). TR-FRET IN-LEDGF/p75 DNA integration, Eu/Cy5. inhibition, % at 3.7 µM. hit rate 0.64% among 370,000. AID 743269, 2014;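 active = inhibition above the screen-wide mean plus 3 SD, cut at about 13% in these data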;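 note: signal is the Cy5 over europium emission ratio at 671 and 618 nm; 0% = plate median of compound wells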
# UHRF1 binding: UHRF1 methylated DNA binding inhibitors, primary screen, counter-screen for MBD2 inhibitor project, biochemical, TR-FRET, human UHRF1, single concentration; inhibition, % at 4.4 µM; UHRF1 binding to methylated oligo; hit rate 0.75% among 370,000;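 note: UHRF1 SRA domain binding a hemimethylated CpG hairpin DNA probe; 0% = median of test compound wells and 100% = reference inhibitor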
# TDP2 absorb: human TDP2 enzyme inhibitors, primary screen, biochemical, epi absorbance, recombinant enzyme. Tyrosyl-DNA phosphodiesterase 2 (Homo sapiens), O95551. T5PNP hydrolysis, p-nitrophenol absorbance 415 nm. inhibition, % at 12.8 µM. hit rate 0.34% among 370,000;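 active = inhibition above the mean of all tested compounds plus 3 SD, set per campaign, cut at about 25% in these data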;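 note: 0% = DMSO with enzyme and 100% = buffer with substrate but no TDP2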
#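 Evaluation: % inhibition relative to enzyme-containing and enzyme-free wells. Material: recombinant human TDP2. Benchmarks: enzyme-free and DMSO wells. Timing: enzyme reaction with compound for 2 h at 37 °C. Compound dosing: 12.8 µM only. Measured by: p-Nitrophenol epi absorbance. Reagent: T5PNP substrate at 5 mM, a TopII-DNA adduct mimic. Replication: single well per compound.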
# NSD2 HMT inh: NSD2 histone methyltransferase inhibitors, primary screen, biochemical, AlphaScreen, single concentration, set 2 | inhibition, % at 12.5 µM | Histone-lysine N-methyltransferase NSD2 (Homo sapiens), O96028 | NSD2 peptide methylation, 120 min | hit rate 0.54% among 310,000; in the data active = inhibition above about 50%
# MBD2 inh: inhibitors of MBD2 binding to methylated DNA, primary screen, biochemical, TR-FRET, DNA-binding domain, human. hit rate 0.31% among 370,000. Methyl-CpG-binding domain protein 2 (Homo sapiens), Q9UBB5. inhibition, % at 4.4 µM. MBD2 binding to methylated oligonucleotide; in the data active = inhibition above about 13%
# Casp6 inh: human caspase-6 inhibitors, primary screen, biochemical, VEID-R110 fluorescence, single point, set 2; P55212; purified caspase-6, Z-VEID-R110 cleavage fluorescence; inhibition, % at 12.5 µM; hit rate 0.53% among 350,000; AID 686996, 2013;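 active = mean inhibition across replicates at least about 35%, with every replicate also reaching that limit, limit read from the data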;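 note: 0% = median of neutral control wells and 100% = no fluorescence left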
# UHRF1 DNA bind: UHRF1 methylated DNA binding inhibitors, counter-screen for MBD2 inhibitor project, biochemical, TR-FRET, human UHRF1; AID 720530, 2013; hit rate 25% among 1,000; inhibition, % at 4.4 µM; shares compounds with MBD2 inh; UHRF1 binding to methylated oligonucleotide;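 note: UHRF1 SRA domain binding a labeled hemimethylated CpG hairpin DNA; 0% = vehicle only and 100% = reference inhibitor with vehicle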
# MBD2 confirm: inhibitors of MBD2 binding to methylated DNA, confirmation, biochemical, TR-FRET, DNA-binding domain, human; TR-FRET MBD2-DBD binding to methylated oligonucleotide; inhibition, % at 4.4 µM; hit rate 26% among 1,000; shares compounds with MBD2 inh; in the data active = inhibition above about 14%
# Starred values were filed as active, the others as inactive; x = no result shown. Cut-off read from the data, not from the text of the source, unless noted: active = inhibition above about 21%; inactive = the rest.
SMILES,LEDGF integ inh,UHRF1 binding,TDP2 absorb,NSD2 HMT inh,MBD2 inh,Casp6 inh,UHRF1 DNA bind,MBD2 confirm
C[C@H]1CCCCO[C@H](CN(C)C)[C@@H](C)CN([C@@H](C)CO)C(=O)c2cc(N(C)C)ccc2O1,x,x,x,x,x,-4,x,x
Cc1ccc([N+](=O)[O-])cc1-c1ccc(/C=N/NC(=O)CN2CCOCC2)o1,2,1,-3,7,-2,1,x,x
COc1ccc2c3c(n(C)c2c1)[C@@H](CO)N(Cc1ccc(Cl)cc1)CC31CCN(C(=O)NC(C)C)CC1,x,x,x,x,x,-1,x,x
CCCCn1nnnc1C(CCc1ccccc1)N1CCN(C/C=C/c2ccccc2)CC1 (stereo not drawn),-10,19,-13,x,15*,-1,12,4
CC1=C/C(=C/N(C)C)C(=O)O1,11,3,-18,1,5,3,x,x
CCCN(C)C[C@@H]1OCCCC[C@H](C)Oc2ccc(NC(=O)CCC(F)(F)F)cc2C(=O)N([C@@H](C)CO)C[C@@H]1C,x,x,x,x,x,2,x,x
CCCNC(=O)c1ccc2c(=O)n3c(-c4ccc(C)cc4)csc3nc2c1,2,16,2,x,15*,8,0,7
CC(=O)c1cccc(OCC(=O)N(C)CC(=O)NCc2ccco2)c1,30*,49*,-7,6,22*,49*,43*,18*
COc1ccc2nc(CCN(C)C(=O)C3CCC(=O)N(Cc4cccc(F)c4)C3)[nH]c2c1 (stereo not drawn),-1,-3,-7,-3,-8,5,x,x
COC(=O)c1ccccc1NC(=O)CSc1nc(O)cc(=O)n1C1CCCC1,13,24*,-3,6,13*,x,5,2
O=C(NCc1ccc2c(c1)OCO2)c1ccc2c(c1)C(=O)N(Cc1cccnc1)C2=O,1,4,-5,0,3,x,x,x
COc1cc(OC)nc(Oc2ccccc2/C=N/O)n1,3,0,-4,-2,15*,-2,0,4
O=[N+]([O-])c1cc(Cl)c2cccnc2c1O,-4,-11,-3,1,-15,x,x,x
C[C@H](CO)N1C[C@H](C)[C@@H](CN(C)CC2CCCCC2)Oc2ccc(NC(=O)C3CCCCC3)cc2CC1=O,x,x,x,x,x,2,x,x
Cc1ccc(NC(=O)CN(C)CC(=O)Nc2c(C)cccc2C)c(Br)c1,-1,-2,13,-2,38*,x,0,5
C[C@H]1CN([C@@H](C)CO)C(=O)c2cccc(NC(=O)Nc3ccc(F)cc3)c2O[C@H]1CN(C)C(=O)NC1CCCCC1,x,x,x,x,x,-3,x,x
